Calls of active or inactive are those of the source. The calls are words filed in the database; no cut-off is given here.
Assays:
[1] = biological target: T1, 5-hydroxytryptamine receptor 1F (Homo sapiens, UniProt P30939); test: Binding affinity to human 5HT1F receptor by radioligand binding assay
T1 sequence (P30939 whole entry): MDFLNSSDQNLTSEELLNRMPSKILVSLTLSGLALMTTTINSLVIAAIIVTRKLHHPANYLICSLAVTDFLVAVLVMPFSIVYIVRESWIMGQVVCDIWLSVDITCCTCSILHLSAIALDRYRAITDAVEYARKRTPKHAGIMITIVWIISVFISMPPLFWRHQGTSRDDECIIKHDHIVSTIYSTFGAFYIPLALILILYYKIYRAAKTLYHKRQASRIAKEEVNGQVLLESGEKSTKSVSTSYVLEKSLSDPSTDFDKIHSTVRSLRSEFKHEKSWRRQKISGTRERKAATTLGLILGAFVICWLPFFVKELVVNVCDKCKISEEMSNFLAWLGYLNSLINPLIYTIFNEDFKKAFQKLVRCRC
In short: (§1)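 In vitro radioligand displacement binding on cell lines expressing the appropriate human serotonin receptor subtype. Affinity is expressed as Ki (nM), each the mean of at least two determinations.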

[2] = biological target: T2, 5-hydroxytryptamine receptor 1A (Homo sapiens) (UniProt P08908); test: Binding affinity to human 5HT1A receptor by radioligand binding assay; in short: as §1
T2 sequence (whole entry): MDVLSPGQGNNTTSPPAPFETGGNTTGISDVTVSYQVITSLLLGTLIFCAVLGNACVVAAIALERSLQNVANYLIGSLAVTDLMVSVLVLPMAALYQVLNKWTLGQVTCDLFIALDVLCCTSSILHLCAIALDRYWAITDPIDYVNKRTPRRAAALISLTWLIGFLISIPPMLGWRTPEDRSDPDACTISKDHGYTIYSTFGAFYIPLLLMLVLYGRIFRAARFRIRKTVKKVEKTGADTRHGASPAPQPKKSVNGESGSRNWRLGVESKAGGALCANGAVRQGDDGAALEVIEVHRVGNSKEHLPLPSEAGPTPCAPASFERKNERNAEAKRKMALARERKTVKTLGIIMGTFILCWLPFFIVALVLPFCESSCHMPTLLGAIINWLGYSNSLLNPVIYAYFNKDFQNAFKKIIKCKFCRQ

[3] = biological target: 5-hydroxytryptamine receptor 1B (Homo sapiens) (UniProt P28222); test: Binding affinity to human 5HT1B receptor by radioligand binding assay; in short: as §1
[4] = biological target: 5-hydroxytryptamine receptor 1D (Homo sapiens) (UniProt P28221); test: Binding affinity to human 5HT1D receptor by radioligand binding assay; in short: as §1
[5] = biological target: T2, 5-hydroxytryptamine receptor 1A (Homo sapiens); test: Inhibition of radioligand binding to human 5HT1A receptor at 10 uM
In short: (§2)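 Single-concentration radioligand displacement at 10 µM test compound in cell lines expressing the human 5-HT1A, 5-HT1B or 5-HT1D receptor. Read-out is percent inhibition of radioligand binding.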

[6] = biological target: 5-hydroxytryptamine receptor 1B (Homo sapiens) (UniProt P28222); test: Inhibition of radioligand binding to human 5HT1B receptor at 10 uM; in short: as §2
[7] = biological target: 5-hydroxytryptamine receptor 1D (Homo sapiens) (UniProt P28221); test: Inhibition of radioligand binding to human 5HT1D receptor at 10 uM; in short: as §2
[8] = biological target: 5-HT1A/5-HT1F (Homo sapiens) (UniProt P30939+P08908); test: Selectivity index, ratio of Ki for human 5HT1A receptor to Ki for human 5HT1F receptor
In short: (§3)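 Ratio of the Ki at the 5-HT1A, 5-HT1B or 5-HT1D receptor to the Ki at the 5-HT1F receptor. Each Ki comes from at least two radioligand binding determinations in cell lines expressing the human receptor.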

[9] = biological target: 5-HT1B/5-HT1F (Homo sapiens) (UniProt P30939+P28222); test: Selectivity index, ratio of Ki for human 5HT1B receptor to Ki for human 5HT1F receptor; in short: as §3
[10] = biological target: 5-HT1D/5-HT1F (Homo sapiens) (UniProt P30939+P28221); test: Selectivity index, ratio of Ki for human 5HT1D receptor to Ki for human 5HT1F receptor; in short: as §3
[11] = biological target: T1, 5-hydroxytryptamine receptor 1F; test: Agonist activity at human 5HT1F receptor expressed in LM(tk-) cells by [35S]GTPgammaS binding assay; type: functional, cell-based
[12] = biological target: T3, 5-hydroxytryptamine receptor 1F (Homo sapiens) (UniProt P30939); test: Agonist activity at human 5HT1F receptor expressed in LM(tk-) cells by [35S]GTPgammaS binding assay relative to 5-HT; type: functional, cell-based
T3 sequence (whole entry): T1 sequence (P30939 whole entry)

5-HT1B/5-HT1F (Homo sapiens), sequence (P28222 whole entry, looked up, one chain of several): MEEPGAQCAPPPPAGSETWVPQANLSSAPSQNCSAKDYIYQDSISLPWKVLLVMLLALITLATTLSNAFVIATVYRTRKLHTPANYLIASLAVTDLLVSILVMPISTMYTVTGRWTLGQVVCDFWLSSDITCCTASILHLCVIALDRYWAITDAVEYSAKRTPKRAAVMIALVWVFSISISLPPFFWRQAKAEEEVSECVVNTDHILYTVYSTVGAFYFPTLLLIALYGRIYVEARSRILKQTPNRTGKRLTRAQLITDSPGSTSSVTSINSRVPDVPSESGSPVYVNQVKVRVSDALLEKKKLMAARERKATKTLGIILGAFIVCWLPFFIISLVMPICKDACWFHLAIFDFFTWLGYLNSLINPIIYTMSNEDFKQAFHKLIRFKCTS
5-hydroxytryptamine receptor 1B (Homo sapiens), sequence (P28222 whole entry): as the sequence (P28222 whole entry, looked up, one chain of several) above
5-hydroxytryptamine receptor 1D (Homo sapiens), sequence (P28221 whole entry): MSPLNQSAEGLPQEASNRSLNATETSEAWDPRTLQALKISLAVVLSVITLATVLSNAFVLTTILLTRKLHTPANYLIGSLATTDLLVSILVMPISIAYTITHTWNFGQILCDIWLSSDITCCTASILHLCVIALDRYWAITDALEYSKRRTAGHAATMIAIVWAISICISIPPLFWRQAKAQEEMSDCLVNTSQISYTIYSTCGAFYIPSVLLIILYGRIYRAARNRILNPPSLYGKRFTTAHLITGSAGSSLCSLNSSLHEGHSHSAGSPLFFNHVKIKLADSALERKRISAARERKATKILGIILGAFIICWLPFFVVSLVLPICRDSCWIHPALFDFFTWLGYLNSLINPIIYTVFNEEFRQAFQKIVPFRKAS
5-HT1D/5-HT1F (Homo sapiens), sequence (P28221 whole entry, looked up, one chain of several): as the sequence (P28221 whole entry) above

Structure (SMILES)	Ki [1]	Activity [2]	Activity [3]	Activity [4]	inhibition [5]	inhibition [6]	inhibition [7]	Ratio Ki [8]	Ratio Ki [9]	Ratio Ki [10]	EC50 [11]	Emax [12]
Cc1c(NC(=O)c2ccc(F)cc2)cccc1C(=O)C1CCN(C)CC1	0.87 µM	inactive	inactive	inactive	< 50%	< 50%	< 50%					
CN1CCC(C(=O)c2ccnc(NC(=O)c3ccc(F)cc3)c2)CC1	2.4 µM							0.7	2	0.5		
CN1CCC(C(=O)c2cc(NC(=O)c3ccc(F)cc3)ccc2F)CC1	1.3 µM	inactive	inactive	inactive	< 50%	< 50%	< 50%					
CN1CCC(C(=O)c2ccc(F)c(NC(=O)c3ccc(F)cc3)c2)CC1	0.53 µM		inactive	inactive		< 50%	< 50%	2				
CN1CCC(C(=O)c2cccc(NC(=O)c3ccc(F)cc3)c2F)CC1	0.0083 µM	inactive	inactive	inactive	< 50%	< 50%	< 50%				0.055 µM	85%
CN1CCC(C(=O)c2cccc(NC(=O)c3ccc(F)cc3)c2Cl)CC1	1.7 µM							0.3	1.6	0.2		
CN1CCC(C(=O)c2cncc(NC(=O)c3ccc(F)cc3)c2)CC1	3.2 µM		inactive			< 50%		1		0.6		
CN1CCC(c2c[nH]c3ccc(NC(=O)c4ccc(F)cc4)cc23)CC1								5	54	98		
COc1c(NC(=O)c2ccc(F)cc2)cccc1C(=O)C1CCN(C)CC1	0.61 µM							0.5	4.3	3.4		
CN1CCC(C(=O)c2cccc(NC(=O)c3ccc(F)cc3)c2)CC1	0.0051 µM		inactive			< 50%		170		730	0.087 µM	79%
CN1CCC(C(=O)c2cc(NC(=O)c3ccc(F)cc3)ccn2)CC1		inactive	inactive	inactive	< 50%	< 50%	< 50%					
CN1CCC(C(=O)c2cccc(NC(=O)c3ccc(F)cc3)n2)CC1	0.0095 µM		inactive			< 50%		91		110	0.11 µM	90%
CN1CCC(C(=O)c2cccc(NC(=O)c3ccc(F)cc3)c2O)CC1	1.1 µM	inactive		inactive	< 50%		< 50%		2.5			
CN1CCC(C(=O)c2cc(F)cc(NC(=O)c3ccc(F)cc3)c2)CC1	0.041 µM		inactive	inactive		< 50%	< 50%	22				

Source: ChEMBL document CHEMBL3616417, “Discovery of selective N-[3-(1-methyl-piperidine-4-carbonyl)-phenyl]-benzamide-based 5-HT₁ F receptor agonists: Evolution from bicyclic to monocyclic cores” (Bioorg Med Chem Lett, 2015)
